In ChEMBL document CHEMBL4330085, “Peptidomimetic plasmepsin inhibitors with potent anti-malarial activity and selectivity against cathepsin D” (Eur J Med Chem, 2019):
Active and inactive are the calls of the source. The calls are words filed in the database; no cut-off is given here.

What was measured:
Plasmepsin 4 = Plasmepsin 4 (Plasmodium falciparum, UniProt Q17SB2); test: Inhibition of Plasmodium falciparum plasmepsin 4 using DABCYL-Glu-Arg-Nle-Phe-Leu-Ser-Phe-Pro-EDANS as substrate preincubated for 30 mins followed by substrate addition and measured every min for 8 to 15 mins by FRET assay
Cathepsin D = Cathepsin D (Homo sapiens, UniProt P07339); test: Inhibition of human cathepsin D using DABCYL-Glu-Arg-Nle-Phe-Leu-Ser-Phe-Pro-EDANS as substrate preincubated for 30 mins followed by substrate addition and measured every min for 8 to 15 mins by FRET assay
[1] = target: Plasmepsin X (Plasmodium falciparum (isolate 3D7)) (UniProt Q8IAS0); test: Inhibition of Plasmodium falciparum plasmepsin 10-mediated SUB1 maturation and egress assessed as enrichment of SUB1 p54 form level at 10 nM after 8 hrs by Western blot analysis
Procedure, shortened: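 Synchronous cultures of immature intracellular parasites were exposed for ~8 h to compound at 10 nM. Controls were vehicle (DMSO, 1% v/v) and a cGMP-dependent protein kinase inhibitor at 2 μM. Parasite extracts were analysed by Western blot with anti-SUB1 antibody, scoring the p54 and p47 forms.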

Plasmepsin II = Plasmepsin II (Plasmodium falciparum, UniProt P46925); test: Inhibition of Plasmodium falciparum plasmepsin 2 using DABCYL-Glu-Arg-Nle-Phe-Leu-Ser-Phe-Pro-EDANS as substrate preincubated for 30 mins followed by substrate addition and measured every min for 8 to 15 mins by FRET assay
Plasmodium falciparum = test: Antimalarial activity against blood stage form of Plasmodium falciparum 3D7 infected in erythrocytes after 96 hrs by SYBR Green I dye-based spectrophotometric analysis; format: functional, organism-based; details: 3D7, 96 h
Procedure, shortened: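 P. falciparum blood-stage growth was read by SYBR Green fluorescence after a 96 h incubation (2 erythrocytic cycles). EC50 values came from triplicate samples in 2 separate biological assays, with a reference inhibitor as positive control.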

Plasmepsin I = Plasmepsin I (Plasmodium falciparum, UniProt P39898); test: Inhibition of Plasmodium falciparum plasmepsin 1 using DABCYL-Glu-Arg-Nle-Phe-Leu-Ser-Phe-Pro-EDANS as substrate preincubated for 30 mins followed by substrate addition and measured every min for 8 to 15 mins by FRET assay
[2] = target: Plasmepsin X (Plasmodium falciparum (isolate 3D7)) (UniProt Q8IAS0); test: Inhibition of Plasmodium falciparum plasmepsin 10-mediated SUB1 maturation and egress assessed as reduction in SERA5 P50 level at 10 nM by Western blot analysis

Sequence of Cathepsin D (P07339 65-162 limits assumed): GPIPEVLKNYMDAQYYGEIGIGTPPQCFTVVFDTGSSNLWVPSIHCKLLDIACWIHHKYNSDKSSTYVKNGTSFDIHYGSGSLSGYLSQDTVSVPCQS
Sequence of Cathepsin D (P07339 169-412 limits assumed): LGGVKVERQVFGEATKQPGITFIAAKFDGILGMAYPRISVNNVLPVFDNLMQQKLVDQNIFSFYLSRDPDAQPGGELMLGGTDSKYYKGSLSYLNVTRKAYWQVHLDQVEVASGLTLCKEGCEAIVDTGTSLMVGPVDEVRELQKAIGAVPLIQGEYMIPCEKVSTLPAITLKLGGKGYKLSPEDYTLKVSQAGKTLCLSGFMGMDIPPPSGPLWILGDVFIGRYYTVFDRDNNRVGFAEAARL
Sequence of Plasmepsin 4 (Q17SB2 whole entry): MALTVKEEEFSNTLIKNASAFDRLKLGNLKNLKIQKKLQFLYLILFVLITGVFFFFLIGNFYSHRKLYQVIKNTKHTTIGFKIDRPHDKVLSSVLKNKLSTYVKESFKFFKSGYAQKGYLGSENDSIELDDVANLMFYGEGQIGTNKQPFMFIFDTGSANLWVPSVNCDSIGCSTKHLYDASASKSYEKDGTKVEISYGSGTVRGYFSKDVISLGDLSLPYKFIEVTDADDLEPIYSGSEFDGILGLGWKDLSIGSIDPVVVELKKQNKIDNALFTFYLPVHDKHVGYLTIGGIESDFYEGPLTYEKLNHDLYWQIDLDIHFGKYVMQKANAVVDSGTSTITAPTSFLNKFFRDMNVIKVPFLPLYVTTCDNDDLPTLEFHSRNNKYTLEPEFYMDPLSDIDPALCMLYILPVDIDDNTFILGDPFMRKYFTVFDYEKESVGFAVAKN
Sequence of Plasmepsin II (P46925 whole entry): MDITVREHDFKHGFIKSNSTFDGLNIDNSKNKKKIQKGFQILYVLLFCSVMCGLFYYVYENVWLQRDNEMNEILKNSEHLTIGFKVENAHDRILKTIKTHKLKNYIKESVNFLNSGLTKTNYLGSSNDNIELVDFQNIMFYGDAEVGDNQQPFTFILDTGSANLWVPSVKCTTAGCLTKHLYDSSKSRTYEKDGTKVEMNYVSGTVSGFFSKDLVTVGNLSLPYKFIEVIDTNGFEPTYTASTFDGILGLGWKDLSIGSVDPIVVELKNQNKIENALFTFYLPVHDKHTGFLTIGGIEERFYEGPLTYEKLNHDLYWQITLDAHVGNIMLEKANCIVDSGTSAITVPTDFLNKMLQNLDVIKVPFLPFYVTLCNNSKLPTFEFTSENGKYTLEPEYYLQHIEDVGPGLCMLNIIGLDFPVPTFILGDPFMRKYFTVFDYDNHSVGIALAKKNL
Sequence of Plasmepsin I (P39898 whole entry): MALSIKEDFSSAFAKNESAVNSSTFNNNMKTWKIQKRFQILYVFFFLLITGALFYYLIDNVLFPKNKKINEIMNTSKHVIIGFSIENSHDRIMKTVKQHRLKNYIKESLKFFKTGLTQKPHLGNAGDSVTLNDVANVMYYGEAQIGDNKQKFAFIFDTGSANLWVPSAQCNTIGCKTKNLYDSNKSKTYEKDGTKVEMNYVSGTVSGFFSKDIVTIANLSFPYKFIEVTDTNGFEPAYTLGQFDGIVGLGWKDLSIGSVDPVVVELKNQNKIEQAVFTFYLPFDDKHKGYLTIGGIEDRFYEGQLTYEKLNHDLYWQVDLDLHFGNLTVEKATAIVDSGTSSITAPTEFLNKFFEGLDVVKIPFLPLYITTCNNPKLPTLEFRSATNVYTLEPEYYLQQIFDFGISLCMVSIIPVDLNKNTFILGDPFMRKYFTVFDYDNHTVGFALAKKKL
Sequence of Plasmepsin X (Plasmodium falciparum (isolate 3D7)) (Q8IAS0 whole entry): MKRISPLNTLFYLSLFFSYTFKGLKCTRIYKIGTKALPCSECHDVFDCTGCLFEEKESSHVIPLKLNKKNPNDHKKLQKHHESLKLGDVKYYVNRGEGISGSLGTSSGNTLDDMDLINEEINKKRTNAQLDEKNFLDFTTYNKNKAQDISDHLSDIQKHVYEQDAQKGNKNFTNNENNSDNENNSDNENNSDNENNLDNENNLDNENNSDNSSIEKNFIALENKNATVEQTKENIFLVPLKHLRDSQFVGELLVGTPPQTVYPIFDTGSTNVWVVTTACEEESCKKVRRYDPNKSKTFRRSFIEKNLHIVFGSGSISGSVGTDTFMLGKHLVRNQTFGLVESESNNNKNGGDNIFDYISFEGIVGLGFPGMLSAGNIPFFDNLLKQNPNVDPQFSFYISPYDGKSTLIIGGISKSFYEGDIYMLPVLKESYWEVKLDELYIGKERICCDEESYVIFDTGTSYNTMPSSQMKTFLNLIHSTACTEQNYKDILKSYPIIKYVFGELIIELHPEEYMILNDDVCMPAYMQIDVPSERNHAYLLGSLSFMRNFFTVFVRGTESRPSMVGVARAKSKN

SMILES	IC50 (Plasmepsin 4) [nM]	IC50 (Cathepsin D) [nM]	inhibition [1]	IC50 (Plasmepsin II) [nM]	EC50 (Plasmodium falciparum) [nM]	IC50 (Plasmepsin I) [nM]	inhibition [2]
COc1cccc(C(C)(C)NC[C@@H](O)[C@H](Cc2ccccc2)NC(=O)c2cc(C(=O)NCCN(C)C)cc(N3CCCCC3)c2)c1	360	4800	–	–	–	–	–
COc1cccc(C(C)(C)NC[C@@H](O)[C@H](Cc2ccccc2)NC(=O)c2cc(C(=O)N(CC(C)C)CC(C)C)cc(N3CCCCC3)c2)c1	500	1300	–	–	–	–	–
COc1cccc(C(C)(C)NC[C@@H](O)[C@H](Cc2ccccc2)NC(=O)c2cc(C(=O)N(C)C)cc(N3CCCCC3)c2)c1	87	500	–	–	–	–	–
COCCN(CCOC)C(=O)c1cc(C(=O)N[C@@H](Cc2ccccc2)[C@H](O)CNC(C)(C)c2cccc(OC)c2)cc(N2CCCCC2)c1	37	100	–	–	–	–	–
CCN(CC)C(=O)c1cc(C(=O)N[C@@H](Cc2ccccc2)[C@H](O)CNC(C)(C)c2cccc(OC)c2)cc(N2CCCCC2)c1	14	250	Active	160	1.5	800	–
COc1cccc(C(C)(C)NC[C@@H](O)[C@H](Cc2ccccc2)NC(=O)c2cc(C(=O)NCCOC(C)(C)C)cc(N3CCCCC3)c2)c1	31	150	–	–	–	–	–
COc1cccc(C(C)(C)NC[C@@H](O)[C@H](Cc2ccccc2)NC(=O)c2cc(C(=O)NCC(C)(C)O)cc(N3CCCCC3)c2)c1	100	1660	–	–	–	–	–
COc1cccc(C(C)(C)NC[C@@H](O)[C@H](Cc2ccccc2)NC(=O)c2cc(C(=O)NCCCO)cc(N3CCCCC3)c2)c1	93	2250	–	–	–	–	–
CCCN(CCC)C(=O)c1cc(C(=O)N[C@@H](Cc2ccccc2)[C@H](O)CNC(C)(C)c2cccc(OC)c2)cc(C(F)(F)F)c1	15	67	–	–	–	–	–
COc1cccc(C(C)(C)NC[C@@H](O)[C@H](Cc2ccccc2)NC(=O)c2cc(C(=O)N(CCO)CCO)cc(N3CCCCC3)c2)c1	68	270	–	–	–	–	–
COc1cccc(C(C)(C)NC[C@@H](O)[C@H](Cc2ccccc2)NC(=O)c2cc(C(=O)NCCC(F)(F)F)cc(N3CCCCC3)c2)c1	24	580	–	2200	2	2500	–
COc1cccc(C(C)(C)NC[C@@H](O)[C@H](Cc2ccccc2)NC(=O)c2cc(C(=O)NCC(C)(C)OC)cc(N3CCCCC3)c2)c1	48	2100	–	5400	2	7400	–
CCCN(CCC)C(=O)c1cc(C#N)cc(C(=O)N[C@@H](Cc2ccccc2)[C@H](O)CNC(C)(C)c2cccc(OC)c2)c1	59	560	–	–	–	–	–
COCCNC(=O)c1cc(C(=O)N[C@@H](Cc2ccccc2)[C@H](O)CNC(C)(C)c2cccc(OC)c2)cc(N2CCCCC2)c1	50	750	–	–	–	–	–
CCCN(CCC)C(=O)c1cccc(C(=O)N[C@@H](Cc2ccccc2)[C@H](O)CNC(C)(C)c2cccc(OC)c2)c1	58	1150	Active	1700	0.3	3100	Active
COc1cccc(C(C)(C)NC[C@@H](O)[C@H](Cc2ccccc2)NC(=O)c2cc(C(=O)NC(C)(C)CO)cc(N3CCCCC3)c2)c1	120	1460	–	–	–	–	–
COc1cccc(C(C)(C)NC[C@@H](O)[C@H](Cc2ccccc2)NC(=O)c2cc(C(=O)NCC3CC3)cc(N3CCCCC3)c2)c1	30	760	–	500	1.8	1800	–
CCCN(CCC)C(=O)c1cc(Cl)cc(C(=O)N[C@@H](Cc2ccccc2)[C@H](O)CNC(C)(C)c2cccc(OC)c2)c1	8	96	–	–	–	–	–
CCCN(CCC)C(=O)c1cc(F)cc(C(=O)N[C@@H](Cc2ccccc2)[C@H](O)CNC(C)(C)c2cccc(OC)c2)c1	50	1000	Active	1100	1.5	1100	Active
COc1cccc(C(C)(C)NC[C@@H](O)[C@H](Cc2ccccc2)NC(=O)c2cc(C(=O)NCCO)cc(N3CCCCC3)c2)c1	210	1420	–	–	–	–	–
CCCN(CCC)C(=O)c1cc(C(=O)N[C@@H](Cc2ccccc2)[C@H](O)CNC(C)(C)c2cccc(OC)c2)cc(C(=O)N(CCC)CCC)c1	18	700	–	270	6	780	–
COc1cccc(C(C)(C)NC[C@@H](O)[C@H](Cc2ccccc2)NC(=O)c2cc(C(=O)N(CCC(F)(F)F)CCC(F)(F)F)cc(N3CCCCC3)c2)c1	210	120	–	–	–	–	–
COc1cccc(C(C)(C)NC[C@@H](O)[C@H](Cc2ccccc2)NC(=O)c2cc(C(=O)NCC3CCCCC3)cc(N3CCCCC3)c2)c1	90	150	–	–	–	–	–
COc1cccc(C(C)(C)NC[C@@H](O)[C@H](Cc2ccccc2)NC(=O)c2cc(C(=O)NCC(C)(C)C)cc(N3CCCCC3)c2)c1	27	400	–	850	6	2000	–
COc1cccc(C(C)(C)NC[C@@H](O)[C@H](Cc2ccccc2)NC(=O)c2cc(C(=O)NCc3ccccc3)cc(N3CCCCC3)c2)c1	38	220	–	–	–	–	–
CCCN(CCC)C(=O)c1cc(C)cc(C(=O)N[C@@H](Cc2ccccc2)[C@H](O)CNC(C)(C)c2cccc(OC)c2)c1	23	210	–	–	–	–	–
COc1cccc(C(C)(C)NC[C@@H](O)[C@H](Cc2ccccc2)NC(=O)c2cccc(C(=O)NCC(C)(C)C)c2)c1	76	3800	–	7100	2	5600	–
COc1cccc(C(C)(C)NC[C@@H](O)[C@H](Cc2ccccc2)NC(=O)c2cccc(C(=O)NCCC(F)(F)F)c2)c1	150	4900	–	10400	6	10300	–
